In ChEMBL document CHEMBL1122411 (J Med Chem, 1983):
pIC50: −log10 of the molar value. Several values for one entry are separate records, joined by “and”; a condition that tells them apart may be missing. Equal values may be shown once.

Legend:
Type in all cases: functional
[1] = system: Mus musculus; experiment: Toxicity in mice after 15-17 days at a dose of 0.5 mg/kg/day; value is 16/8
[2] = system: Mus musculus; experiment: Weight change on day 7 in L1210 Lymphoid Leukemia in mice at a dose of 4 mg/kg/day (qdX9)
How it was run: (§1)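 Male B6D2F₁J mice (20–25 g) bearing ip L1210 ascites (10⁵ cells, day 0) were used, 5 per group. Drug was given ip in water at pH 7.5–8.0 from day 1 on q2d×5, qd×9 or b.i.d.×10 schedules. Animals were weighed after 7 days and percent weight change recorded.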

[3] = system: Mus musculus; experiment: Toxicity in mice after 11-22 days at a dose of 6 mg/kg/day; value is 21/9
[4] = organism: Mus musculus; experiment: Percentage increase in life span after 11-22 days
How it was run: (§2)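 Male B6D2F1J mice (20–25 g), randomized after i.p. inoculation with 10^5 L1210 ascitic leukemia cells on day 0. Drug in water, pH 7.5–8.0, given i.p. on a q2d×5, qd×9 (from day 1) or b.i.d.×10 schedule; 5 mice per group. %ILS = [(T/C) − 1]100 from median survival days of treated versus control mice. Range is survival days.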

[5] = system: Mus musculus; experiment: Toxicity in mice after 14-18 days at a dose of 2 mg/kg/day; value is 16/9
[6] = organism: Mus musculus; experiment: Percentage increase in life span after 17-22 days; how it was run: as §2
[7] = organism: Mus musculus; experiment: Percentage increase in life span after 14-18d ays; how it was run: as §2
[8] = organism: Mus musculus; experiment: Toxicity in mice after 17-22 days at a dose of; value is 20/9
[9] = system: Mus musculus; experiment: Toxicity in mice after 12-19 days at a dose of 4 mg/kg/day; value is 17/9
[10] = system: Mus musculus; experiment: Weight change on day 7 in L1210 Lymphoid Leukemia in mice at a dose of 15 mg/kg/day (qd x5); details: in the assay text read “q2dx5” for “qdx5”; how it was run: as §1
[11] = system: Mus musculus; experiment: Weight change on day 7 in L1210 Lymphoid Leukemia in mice at a dose of 6 mg/kg/day (qdX9)
How it was run: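 Male B6D2F1J mice (20–25 g) were inoculated i.p. with 10⁵ L1210 ascites cells on day 0 and randomized into groups of 5. Drug in water at pH 7.5–8.0 was given i.p. daily for 9 days (qd×9) from day 1. Animals were weighed after 7 days, and the % body-weight change was recorded under a standard NCI protocol.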

[12] = system: Mus musculus; experiment: Weight change on day 7 in L1210 Lymphoid Leukemia in mice at a dose of 0.25 mg/kg/day (b.i.d. x10); how it was run: as §1
[13] = system: Mus musculus; experiment: Weight change on day 7 in L1210 Lymphoid Leukemia in mice at a dose of 0.75 mg/kg/day (b.i.d. x10); how it was run: as §1
[14] = system: Mus musculus; experiment: Weight change on day 7 in L1210 Lymphoid Leukemia in mice at a dose of 10 mg/kg/day (qd x5)
[15] = system: Mus musculus; experiment: Weight change on day 7 in L1210 Lymphoid Leukemia in mice at a dose of 0.5 mg/kg/day (b.i.d. x10); how it was run: as §1
[16] = organism: Mus musculus; experiment: 1Percentage increase in life span after 12-15 days; how it was run: as §2
[17] = system: Mus musculus; experiment: Toxicity in mice after 14-18 days at a dose of 10 mg/kg/day; value is 17/9
[18] = organism: Mus musculus; experiment: Percentage increase in life span after 12-19 days; how it was run: as §2
[19] = system: Mus musculus; experiment: Weight change on day 7 in L1210 Lymphoid Leukemia in mice at a dose of 2 mg/kg/day (qdx9); how it was run: as §1
[20] = system: Mus musculus; experiment: Toxicity in mice after 15-17 days at a dose of 0.75 mg/kg/day; value is 17/8
[21] = system: Mus musculus; experiment: Toxicity in mice after 12-15 days at a dose of 0.25 mg/kg/day; value is 13/8
[22] = system: L1210; experiment: cytotoxicity against L1210 cells; details: Mus musculus, read-out: ID50 (the source's name)

For `CN(Cc1cnc2nc(N)nc(N)c2n1)c1ccc(C(=O)N[C@@H](CCC(=O)O)C(=O)O)cc1` [METHOTREXATE], the T/C [1] was 16, the Weight change [2] was -2% and the T/C [3] was 21. It also gave an ILS [4] of 133%, a T/C [5] of 16 and an ILS [6] of 122%. For the same molecule, the ILS [7] was 89% and 78%, the T/C [8] was 20 and the T/C [9] was 17. It also gave a Weight change [10] of 8%, a Weight change [11] of -2% and a Weight change [12] of 1%. The Weight change [13] was 3%, the Weight change [14] was 11% and the Weight change [15] was 1%. For the same molecule, the ILS [16] was 63%, the T/C [17] was 17 and the ILS [18] was 89%. It also gave a Weight change [19] of 6%, a T/C [20] of 17 and a T/C [21] of 13. The pIC50 [22] was 7.70.
